{
  "source": "ChEMBL document CHEMBL4706553",
  "about": "“Discovery of potent small molecule PROTACs targeting mutant EGFR” (Eur J Med Chem, 2020)",
  "key": {"A-431": {"test_system": "A-431", "test": "Antiproliferative activity against human A431 cells expressing wild type EGFR assessed as cell growth inhibition measured after 72 hrs by MTT assay", "type": "functional, cell-based", "settings": "A-431, 72 h", "method_in_brief": "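Cells were seeded at 3000–8000/well and allowed 24 h, then exposed to serial compound concentrations for 72 h. MTT (5 mg/mL stock in PBS) was added for 4 h, supernatant removed and DMSO added. IC50, defined as 50% growth inhibition, was derived by nonlinear regression (log inhibitor vs response).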"}, "HCC827 [1]": {"test_system": "HCC827", "test": "Antiproliferative activity against human HCC827 cells expressing EGFR del19 mutant assessed as cell growth inhibition measured after 72 hrs by MTT assay", "type": "functional, cell-based", "settings": "HCC827, 72 h", "method_in_brief": "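HCC827 cells were kept in RPMI-1640 with 10% heat-inactivated FBS, 1% sodium pyruvate, 1% glutamine and 1% penicillin-streptomycin at 37 °C and 5% CO₂, seeded at 3000–8000/well and rested 24 h. Compounds were applied as a concentration series for 72 h. MTT (5 mg/mL stock in PBS) was given for 4 h, then medium was removed and DMSO added. IC50 came from nonlinear regression (log inhibitor vs response).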"}, "NCI-H1975 [2]": {"test_system": "NCI-H1975", "test": "Antiproliferative activity against human H1975 cells expressing EGFR L858R/T790M mutant assessed as cell growth inhibition measured after 72 hrs by MTT assay", "type": "functional, cell-based", "settings": "NCI-H1975, 72 h", "method_in_brief": "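MTT assay on H1975 cells grown in RPMI-1640 with 10% heat-inactivated FBS and 1% penicillin-streptomycin at 37 °C and 5% CO₂. Cells were seeded at 3000–8000 per well and left 24 h, then exposed to a concentration series for 72 h. MTT (5 mg/mL stock in PBS) was added for 4 h, supernatant removed and formazan dissolved in DMSO. IC50 was fitted by nonlinear regression (log inhibitor vs response).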"}, "[3]": {"test_system": "von Hippel-Lindau disease tumor suppressor/Epidermal growth factor receptor (Homo sapiens), P00533+P40337 [UNDEFINED MUTATION]", "test": "Protac activity at VHL/EGFR del19 mutant in human HCC827 cells assessed as induction of EGFR degradation at 33 nM incubated for 24 hrs measured following drug wash-out for 24 hrs by Western blot analysis", "type": "cell-based", "method_in_brief": "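HCC827 cells (RPMI-1640, 10% heat-inactivated FBS, 1% sodium pyruvate, 1% glutamine, 37 °C, 5% CO₂) treated at 33 nM for 24 h. Medium then replaced with compound-free medium, and protein harvested at the stated times. EGFR read by Western blot; n = 2.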"}, "HCC827 [4]": {"test_system": "HCC827", "test": "Induction of cell cycle arrest in human HCC827 cells assessed as accumulation at G1 phase at 10 to 100 nM measured after 48 hrs by propidium iodide staining based flow cytometry analysis", "type": "functional", "settings": "dose 10-100 nM", "method_in_brief": "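Cell cycle: cells were seeded at 0.5–1 × 10⁶ per well for 24 h, then treated 48 h. They were collected and washed twice in PBS, stained with PI/RNase at 37 °C for 15 min, and analysed by flow cytometry. n = 2.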"}, "NCI-H1975 [5]": {"test_system": "NCI-H1975", "test": "Inhibition of colony formation in human NCI-H1975 cells at 100 nM incubated for 15 days by crystal violet staining based analysis", "type": "functional, cell-based", "settings": "time 15.0 day", "method_in_brief": "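Colony formation: 200 cells per well were seeded and incubated 24 h, then kept with compound for 15 days. After three PBS washes, cells were fixed in cold 75% ethanol and stained with 0.1% crystal violet in water for 1 h. Colonies were counted.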"}, "[6]": {"test_system": "von Hippel-Lindau disease tumor suppressor/Epidermal growth factor receptor (Homo sapiens), P00533+P40337 [UNDEFINED MUTATION]", "test": "Protac activity at VHL/EGFR del19 mutant in human HCC827 cells assessed as induction of EGFR degradation at 333 nM measured after 24 hrs by Western blot analysis", "type": "cell-based", "method_in_brief": "(§1)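 HCC827 cells seeded at 0.5–1 × 10⁶ per well, grown 24 h, then treated at the stated concentrations for 24 h. EGFR^del19 level by Western blot with anti-EGFR antibody and β-actin loading control.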"}, "[7]": {"target": "von Hippel-Lindau disease tumor suppressor/Epidermal growth factor receptor (Homo sapiens, UniProt P00533+P40337, T790M/L858R)", "test": "Protac activity at VHL/EGFR L858R/T790M mutant in human H1975 cells assessed as induction of degradation of EGFR incubated for 48 hrs by Western blot analysis", "type": "cell-based", "settings": "nci-h1975", "method_in_brief": "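H1975 cells exposed to the stated concentrations for 48 h. EGFR by Western blot; n = 3. DC₅₀ by nonlinear regression, log(inhibitor) vs response.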"}, "[8]": {"test_system": "von Hippel-Lindau disease tumor suppressor/Epidermal growth factor receptor (Homo sapiens), P00533+P40337 [UNDEFINED MUTATION]", "test": "Protac activity at VHL/EGFR del19 mutant in human HCC827 cells assessed as induction of EGFR degradation by measuring reduction in Akt phosphorylation at 3 nM incubated for 48 hrs by Western blot analysis", "type": "cell-based", "method_in_brief": "(§2)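 HCC827 or H1975 cells treated at the stated concentrations for 48 h. Lysates probed by Western blot for EGFR, P-EGFR, Akt and P-Akt (each 1:1000); n = 2.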"}, "[9]": {"test_system": "von Hippel-Lindau disease tumor suppressor/Epidermal growth factor receptor (Homo sapiens), P00533+P40337 [L858R,T790M]", "test": "Protac activity at VHL/EGFR L858R/T790M mutant in human H1975 cells assessed as induction of degradation of EGFR by measuring reduction in Akt phosphorylation at 100 nM incubated for 48 hrs by Western blot analysis", "type": "cell-based", "settings": "NCI-H1975", "method_in_brief": "as §2"}, "NCI-H1975 [10]": {"test_system": "NCI-H1975", "test": "Effect on Akt protein expression in human H1975 cells at 0.1 to 1 uM incubated for 48 hrs by Western blot analysis", "type": "functional, cell-based", "settings": "dose 0.1-1 µM"}, "[11]": {"test_system": "von Hippel-Lindau disease tumor suppressor/Epidermal growth factor receptor (Homo sapiens), P00533+P40337 [UNDEFINED MUTATION]", "test": "Protac activity at VHL/EGFR del19 mutant in human HCC827 cells assessed as induction of EGFR degradation at 1 to 33 nM incubated for 24 hrs by Western blot analysis", "type": "cell-based", "settings": "dose 1-33 nM", "method_in_brief": "as §1"}, "[12]": {"test_system": "von Hippel-Lindau disease tumor suppressor/Epidermal growth factor receptor (Homo sapiens), P00533+P40337 [L858R,T790M]", "test": "Protac activity at VHL/EGFR L858R/T790M mutant in human H1975 cells assessed as induction of degradation of EGFR at 0.33 to 1 uM incubated for 24 hrs by Western blot analysis", "type": "cell-based", "settings": "NCI-H1975, dose 0.33-1 µM", "method_in_brief": "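H1975 cells, after 24 h seeding, treated at the stated concentrations for 24 h. EGFR by Western blot with β-actin loading control.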"}, "[13]": {"test_system": "von Hippel-Lindau disease tumor suppressor/Epidermal growth factor receptor (Homo sapiens), P00533+P40337 [UNDEFINED MUTATION]", "test": "Protac activity at VHL/EGFR del19 mutant in human HCC827 cells assessed as induction of EGFR degradation at 0.033 uM pretreated with ubiquitination inhibitor, MLN4924 for 2 hrs followed by incubation with compound for 24 hrs by Western blot analysis", "type": "cell-based"}, "[14]": {"test_system": "von Hippel-Lindau disease tumor suppressor/Epidermal growth factor receptor (Homo sapiens), P00533+P40337 [UNDEFINED MUTATION]", "test": "Protac activity at VHL/EGFR del19 mutant in human HCC827 cells assessed as induction of EGFR degradation at 0.033 uM pretreated with proteasome inhibitor, MG132 for 2 hrs followed by incubation with compound for 24 hrs by Western blot analysis", "type": "cell-based"}, "[15]": {"test_system": "von Hippel-Lindau disease tumor suppressor/Epidermal growth factor receptor (Homo sapiens), P00533+P40337 [L858R,T790M]", "test": "Protac activity at VHL/EGFR L858R/T790M mutant in human H1975 cells assessed as induction of degradation of EGFR at 1 uM pretreated with autophagy inhibitor, chloroquine for 2 hrs followed by incubation with compound for 24 hrs by Western blot analysis", "type": "cell-based", "settings": "NCI-H1975", "method_in_brief": "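H1975 cells pretreated with chloroquine for 2 h, then exposed to compound for 24 h. EGFR level by Western blot; n = 3.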"}, "[16]": {"test_system": "von Hippel-Lindau disease tumor suppressor/Epidermal growth factor receptor (Homo sapiens), P00533+P40337 [L858R,T790M]", "test": "Protac activity at VHL/EGFR L858R/T790M mutant in human H1975 cells assessed as induction of degradation of EGFR at 0.1 uM pretreated with mTOR inhibitor, rapamycin for 8 hrs followed by incubation with compound for 16 hrs by Western blot analysis", "type": "cell-based", "settings": "NCI-H1975", "method_in_brief": "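H1975 cells given rapamycin at the stated concentrations for 8 h, then compound for 16 h. EGFR by Western blot; n = 3.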"}},
  "note": "Activity calls are given as the source filed them.",
  "data": [
    {"molecule": "Cc1ncsc1-c1ccc(CNC(=O)[C@@H]2C[C@@H](O)CN2C(=O)[C@@H](NC(=O)CCCCCCN2CCN(c3ccc(Nc4ncc5nc(Nc6ccccc6)n(C6CCCC6)c5n4)cc3)CC2)C(C)(C)C)cc1", "values": [
      {"measurement": "IC50", "setting": "A-431", "result": 245, "unit": "nM"},
      {"measurement": "IC50", "setting": "HCC827 [1]", "result": 0.83, "unit": "nM"},
      {"measurement": "IC50", "setting": "NCI-H1975 [2]", "result": 203, "unit": "nM"},
      {"measurement": "Activity", "setting": "[3]", "result": "Active"},
      {"measurement": "Activity", "setting": "HCC827 [4]", "result": "Active"},
      {"measurement": "inhibition", "setting": "NCI-H1975 [5]", "result": "Active"},
      {"measurement": "Activity", "setting": "[6]", "result": "inactive"},
      {"measurement": "DC50", "setting": "[7]", "result": 126, "unit": "nM"},
      {"measurement": "Activity", "setting": "[8]", "result": "Active"},
      {"measurement": "Activity", "setting": "[9]", "result": "Active"},
      {"measurement": "Activity", "setting": "NCI-H1975 [10]", "result": "inactive"},
      {"measurement": "Activity", "setting": "[11]", "result": "Active"},
      {"measurement": "Activity", "setting": "[12]", "result": "Active"},
      {"measurement": "Activity", "setting": "[13]", "result": "inactive"},
      {"measurement": "Activity", "setting": "[14]", "result": "Active"},
      {"measurement": "Activity", "setting": "[15]", "result": "inactive"},
      {"measurement": "Activity", "setting": "[16]", "result": "Active"}
    ]}
  ]
}
